Columns and labels:
[1] = target: Cannabinoid receptor 2 (Homo sapiens, UniProt P34972); test: Displacement of [3H]CP 55940 from human CB2 receptor expressed in CHO cells after 90 mins by liquid scintillation counting; type: cell-based
Method in brief: (§1)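 Competition binding with 0.2 nM [3H]CP-55,940 and 5 mM MgCl2, in triplicate per concentration, using 50 mM Tris with 0.05% BSA and 0.1% ethanol/0.1% DMSO. CB1 used mouse whole-brain membranes and CB2 used CHO-hCB2 membranes. […] GF/B filtration, ice-cold washes, scintillation counting. Specific binding taken as percent of no-competitor.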

[2] = target: Cannabinoid receptor 1 (Mus musculus, UniProt P47746); test: Displacement of [3H]CP 55940 from CB1 receptor in mouse whole brain membrane homogenates after 90 mins by liquid scintillation counting; type: cell membranes; method in brief: as §1
Chain of Cannabinoid receptor 1 (P47746 whole entry): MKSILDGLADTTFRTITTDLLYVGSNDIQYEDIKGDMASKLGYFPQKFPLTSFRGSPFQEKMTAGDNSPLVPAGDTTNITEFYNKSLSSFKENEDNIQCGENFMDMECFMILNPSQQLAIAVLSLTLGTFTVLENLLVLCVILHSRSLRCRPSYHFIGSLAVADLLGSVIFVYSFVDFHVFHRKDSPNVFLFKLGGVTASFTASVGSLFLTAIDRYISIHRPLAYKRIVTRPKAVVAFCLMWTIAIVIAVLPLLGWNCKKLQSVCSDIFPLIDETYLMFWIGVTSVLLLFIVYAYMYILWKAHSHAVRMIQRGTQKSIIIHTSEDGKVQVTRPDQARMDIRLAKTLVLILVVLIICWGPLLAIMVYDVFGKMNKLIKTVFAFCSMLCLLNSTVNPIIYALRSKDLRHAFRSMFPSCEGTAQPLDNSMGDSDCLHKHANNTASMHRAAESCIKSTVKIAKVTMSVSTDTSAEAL

[3] = Selectivity ratio of Ki for CB1 receptor in mouse whole brain membrane homogenates to Ki for human CB2 receptor; type: cell membranes

Chain of Cannabinoid receptor 2 (P34972 whole entry): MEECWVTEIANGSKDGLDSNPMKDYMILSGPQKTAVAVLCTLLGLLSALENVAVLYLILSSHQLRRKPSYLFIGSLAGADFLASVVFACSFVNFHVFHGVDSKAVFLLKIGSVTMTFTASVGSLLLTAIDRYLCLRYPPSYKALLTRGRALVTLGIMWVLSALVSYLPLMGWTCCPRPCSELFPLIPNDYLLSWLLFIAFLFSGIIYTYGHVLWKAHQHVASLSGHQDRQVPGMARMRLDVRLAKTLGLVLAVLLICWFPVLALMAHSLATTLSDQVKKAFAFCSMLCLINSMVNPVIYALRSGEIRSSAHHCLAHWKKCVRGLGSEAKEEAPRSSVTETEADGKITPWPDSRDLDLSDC

| SMILES | Ki [1] | Ki [2] | Ratio Ki [3] |
| --- | --- | --- | --- |
| O=C1/C(=C/c2cn(Cc3ccccc3Br)c3ccccc23)N2CCC1CC2 | 333 nM | 629 nM | – |
| O=C1/C(=C/c2cn(Cc3ccc(Cl)cc3)c3ccccc23)N2CCC1CC2 | 20.3 nM | 31.7 nM | – |
| N#Cc1ccc(Cn2cc(/C=C3/C(=O)C4CCN3CC4)c3ccccc32)cc1 | 114 nM | 55.3 nM | – |
| O=C1/C(=C/c2cn(Cc3ccccc3)c3ccccc23)N2CCC1CC2 | 11.7 nM | 135 nM | – |
| O/N=C1/C(=C/c2cn(Cc3ccc(Cl)cc3)c3ccccc23)N2CCC1CC2 | – | 95.7 nM | – |
| COC(=O)c1ccc(Cn2cc(/C=C3/C(=O)C4CCN3CC4)c3ccccc32)cc1 | 588 nM | 953 nM | – |
| O/N=C1/C(=C/c2cn(Cc3ccccc3)c3ccccc23)N2CCC1CC2 | 68.6 nM | 357 nM | – |
| O=C1/C(=C/c2cn(Cc3ccc(F)cc3)c3ccccc23)N2CCC1CC2 | 1.33 nM | 9.23 nM | – |
| OC1/C(=C/c2cn(Cc3ccccc3)c3ccccc23)N2CCC1CC2 (racemic) | 55.3 nM | 540 nM | – |
| OC1/C(=C/c2cn(Cc3ccc(Cl)cc3)c3ccccc23)N2CCC1CC2 (racemic) | – | 85.3 nM | – |
| COC(=O)c1ccc2c(/C=C3/C(=O)C4CCN3CC4)cn(Cc3ccccc3)c2c1 | 2.5 nM | 85.7 nM | 34 |

Source: ChEMBL document CHEMBL2346574, “Evaluation of (Z)-2-((1-benzyl-1H-indol-3-yl)methylene)-quinuclidin-3-one analogues as novel, high affinity ligands for CB1 and CB2 cannabinoid receptors” (Bioorg Med Chem Lett, 2013)
